In the library only some 4.1% were active in any assay of this set; here they are far more common.
MEKK2 WT-MEK5: raises or lowers MEK5 binding to wildtype human MEKK2 PB1 domain | binding response (% of control), % at 10 µM | bead flow cytometry, Alexa488-MEK5 binding to MEKK2 WT; actives lie on both sides | Q9Y2U5 | 290,000 tested, 1.1% active | AID 1531; in the data active = binding response below about 67% or above about 130%
T cruzi inh: T. cruzi replication inhibition | T. cruzi beta-gal in NIH3T3, luminescence, 90 h | inhibition, % (no concentration beside the values) | 300,000 tested, 1.4% active | AID 1885;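 active = mean inhibition across valid replicates above about 55%, limit read from the data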;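 also: signal also drops with host cell toxicity which is not excluded here; 0% = plate median of DMSO wells and 100% = zero luminescence signal; higher percent means less beta-gal luminescence so fewer parasites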
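compound dosing = single 50 nL compound addition per well in DMSO | material = NIH/3T3 host cells with β-galactosidase reporter T. cruzi | input = 5,000 host fibroblasts per well | timing = ≥90 h infection period, 3 h prior cell attachment | read-out basis = percent inhibition of parasite-derived β-gal signal | detection = GalScreen β-gal luminescence, detergent lysis, 60 min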
HCV NS3 hel inh: inhibitors of Hepatitis C virus NS3 helicase; inhibition, % at 10.9 µM; NS3 helicase DNA unwinding, Cy5 molecular beacon fluorescence; 290,000 tested, 0.56% active; AID 1800;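 active = inhibition above the mean of all tested compounds plus 3 SD, set per campaign, cut at about 35% in these data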;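 also: 0% = DMSO wells and 100% = thioflavine S control wells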
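System: HCV NS3 helicase fragment; control set: DMSO and thioflavine S; technique: Cy5 fluorescence at 0 and 60 min, beacon hairpin quenching; reagent: beacon DNA duplex substrate plus ATP; replicates: singlicate; schedule: 1 h reaction at 25 °C, ATP-initiated; medium: MOPS buffer pH 6.5 with MgCl2, DTT, Tween20, BSA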
MEKK2 mut-MEK5: signal of MEK5 binding to mutant human MEKK2 PB1 domain. bead flow cytometry, Alexa488-MEK5 binding to MEKK2 mutant. 290,000 tested, 0.35% active. percent response, % at 10 µM; in the data active = percent response above about 24%, passing the limit was not always enough
MEKK3 PB1 HTS: raises or lowers MEK5 binding to the human MEKK3 PB1 domain | 290,000 tested, 1.4% active | bead-based flow cytometry, Alexa488-MEK5 binding to MEKK3; actives lie on both sides; 0 = blocked by unlabeled MEK5, 100 = vehicle | binding response (% of control), % at 10 µM;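 active = binding response more than 3 SD above or below the average of its plate-row segment, actives on both sides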;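 also: Alexa488 bead fluorescence after subtracting the streptavidin-only scavenger bead signal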
DNA FID counter: fluorescent intercalator displacement, NS3 helicase counter-screen. 290,000 tested, 0.17% active. DNA fluorescent intercalator displacement, fluorescence. inhibition, % at 7.9 µM; in the data active = inhibition above about 37%;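 also: 0% = vehicle and 100% = reference compound; higher means more ethidium bromide displaced from hairpin DNA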
Active calls of the source: *; [ ] = dose if it differs, or a comment.

`O=C(NCC(c1cccnc1)N1CCN(c2ccc(F)cc2)CC1)c1ccco1` (stereo unspecified) gave MEKK2 WT-MEK5 117, T cruzi inh 60*, HCV NS3 hel inh 1, MEKK2 mut-MEK5 7, MEKK3 PB1 HTS 99 and DNA FID counter -16.
Screening CCC(C)Sc1cc(-c2nc3ccc(C)cn3c2NCc2ccccc2)ccc1OC (stereo unspecified) returned T cruzi inh 36.
For O=C1N/C(=N\N=C\c2ccccn2)SC1Cc1cccc(SC(F)F)c1 (stereo unspecified) the results were MEKK2 WT-MEK5 107, T cruzi inh 69*, HCV NS3 hel inh 2, MEKK2 mut-MEK5 6, MEKK3 PB1 HTS 105 and DNA FID counter 1.
CN1CCN(c2ccc(S(=O)(=O)N3CCCCC3)cc2NC(=O)/C=C/c2ccc(Cl)c([N+](=O)[O-])c2)CC1 was read as T cruzi inh 60*.
COC(=O)c1[nH]c2ccc(C)cc2c1NC(=O)CN1CCCc2ccccc21 was read as MEKK2 WT-MEK5 -9.0*, T cruzi inh 85*, HCV NS3 hel inh -13, MEKK2 mut-MEK5 15, MEKK3 PB1 HTS 92 and DNA FID counter -15.
For Cc1ccc(-n2c(=O)c3cc4c(=O)n(-c5ccc(C)c(C)c5)c(=O)c4c(C(=O)c4ccc(C(=O)O)cc4)c3c2=O)cc1C the results were MEKK2 WT-MEK5 29*[inhibitor], T cruzi inh -12, HCV NS3 hel inh -3, MEKK2 mut-MEK5 -12, MEKK3 PB1 HTS 48*[inhibitor] and DNA FID counter -9.
`Cc1cccc(OCC(O)CN2CCN(c3ccccn3)CC2)c1C` (stereo unspecified) gave MEKK2 WT-MEK5 105, T cruzi inh 2, HCV NS3 hel inh -3, MEKK2 mut-MEK5 4, MEKK3 PB1 HTS 98 and DNA FID counter 0.
For CC(=O)c1ccc(N2CCN(C(=O)c3cc(-c4cccnc4)nc4ccc(Br)cc34)CC2)cc1 the results were MEKK2 WT-MEK5 102, T cruzi inh 59*, HCV NS3 hel inh 14, MEKK2 mut-MEK5 1, MEKK3 PB1 HTS 102 and DNA FID counter -4.
Cc1ccc(-c2csc(=Nc3cccnc3)n2CCCN2CCCC2=O)cc1C was read as MEKK2 WT-MEK5 100, T cruzi inh -55, HCV NS3 hel inh -5, MEKK2 mut-MEK5 1, MEKK3 PB1 HTS 100 and DNA FID counter -41.
For CCN(CC)CCN(C(=O)c1ccc(S(=O)(=O)N(CC)c2ccccc2)cc1)c1nc2c(OC)ccc(OC)c2s1 the results were MEKK2 WT-MEK5 157*, T cruzi inh 12, HCV NS3 hel inh -16, MEKK2 mut-MEK5 28*, MEKK3 PB1 HTS 106 and DNA FID counter 8.
Screening Oc1ccc(F)c2cccnc12 returned MEKK2 WT-MEK5 98, T cruzi inh -9, HCV NS3 hel inh 17, MEKK2 mut-MEK5 7, MEKK3 PB1 HTS 104 and DNA FID counter 2.
Screening CCc1cc2ccccc2nc1SCC(=O)Nc1cc(C)on1 returned MEKK2 WT-MEK5 108, T cruzi inh -6, HCV NS3 hel inh 0, MEKK2 mut-MEK5 9, MEKK3 PB1 HTS 106 and DNA FID counter -1.
Cc1cccc2cc(CN(Cc3cccnc3)C(=O)c3ccncc3)c(=O)[nH]c12 was read as MEKK2 WT-MEK5 108, T cruzi inh -11, HCV NS3 hel inh 3, MEKK2 mut-MEK5 0, MEKK3 PB1 HTS 106 and DNA FID counter -15.
Screening CN1/C(=C\C(=O)C[n+]2ccc3ccccc3c2)C(C)(C)c2ccccc21 returned MEKK2 WT-MEK5 104, T cruzi inh 61*, HCV NS3 hel inh -9, MEKK2 mut-MEK5 -2, MEKK3 PB1 HTS 107 and DNA FID counter 1.
`O=C(NN1CCOCC1)NC12CC3CC(CC(C3)C1)C2` gave MEKK2 WT-MEK5 90, T cruzi inh -6, HCV NS3 hel inh 1, MEKK2 mut-MEK5 -17, MEKK3 PB1 HTS 88 and DNA FID counter -14.

High-throughput results as filed in PubChem BioAssay.
